Data: ChEMBL document CHEMBL3808335, “Discovery of KLS-13019, a Cannabidiol-Derived Neuroprotective Agent, with Improved Potency, Safety, and Permeability” (ACS Med Chem Lett, 2016)
In brackets after ≈: the same amount, converted by molar mass.

What was measured:
[1] = Neuroprotective activity in rat hippocampal neurons assessed as protection against ammonium acetate induced cell death after 5 hrs by propidium iodide staining based fluorimetric analysis; type: functional, Hippocampal neurone
How it was run: (§1)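 Ammonium acetate (300 μM) used as toxin. Viability read by CFDA fluorescence, cell death by propidium iodide. Full efficacy defined as the fluorescence of neurons without toxin.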

[2] = Neuroprotective activity in rat hippocampal neurons assessed as protection against ethanol induced cell death after 5 hrs by propidium iodide staining based fluorimetric analysis; type: functional, Hippocampal neurone
How it was run: (§2)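 Ethanol (30 mM) used as toxin. Viability read by CFDA fluorescence, cell death by propidium iodide. Full efficacy defined as the fluorescence of neurons without toxin.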

[3] = Neuroprotective activity in rat hippocampal neurons assessed as protection against ethanol induced cell death by measuring neuronal viability after 5 hrs by carboxyfluorescein diacetate dye based fluorimetric analysis; type: functional, Hippocampal neurone; how it was run: as §2
[4] = Neuroprotective activity in rat hippocampal neurons assessed as protection against ammonium acetate induced cell death by measuring neuronal viability after 5 hrs by carboxyfluorescein diacetate dye based fluorimetric analysis; type: functional, Hippocampal neurone; how it was run: as §1
[5] = Toxicity in rat hippocampal neurons assessed as neuronal viability after 5 hrs by carboxyfluorescein diacetate dye based fluorimetric analysis; design: species or system Hippocampal neurone; conditions: read-out: TC50
in vitro = conditions: rat, rat hippocampal neurons
[6] = target: Cannabinoid receptor 2 (Homo sapiens) (UniProt P34972); experiment: Displacement of [3H]WIN 55212-2 from human recombinant CB2 receptor expressed in CHO cell membranes at 10 uM after 120 mins by scintillation counting analysis
Chain of Cannabinoid receptor 2 (Homo sapiens) (P34972 whole entry): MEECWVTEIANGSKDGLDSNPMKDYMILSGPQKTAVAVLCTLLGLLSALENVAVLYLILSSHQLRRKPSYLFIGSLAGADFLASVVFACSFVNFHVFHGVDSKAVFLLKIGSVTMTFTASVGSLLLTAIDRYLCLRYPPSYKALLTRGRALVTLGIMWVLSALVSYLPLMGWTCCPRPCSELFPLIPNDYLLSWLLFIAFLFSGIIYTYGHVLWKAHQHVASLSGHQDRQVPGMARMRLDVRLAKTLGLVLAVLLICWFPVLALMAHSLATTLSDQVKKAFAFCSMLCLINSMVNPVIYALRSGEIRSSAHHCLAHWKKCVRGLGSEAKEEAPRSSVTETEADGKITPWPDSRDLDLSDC

[7] = Efflux ratio of permeability from basolateral to apical over apical to basolateral side in human Caco cells; conditions: Caco-2
MDR1 [8] = experiment: Efflux ratio of permeability from basolateral to apical over apical to basolateral side in MDCK cells expressing MDR1; conditions: dog
MDR1 [9] = experiment: Apparent permeability from apical to basolateral side in MDCK cells expressing MDR1; conditions: dog
Cannabinoid receptor 1 [10] = target: T1, Cannabinoid receptor 1 (Homo sapiens, UniProt P21554); experiment: Displacement of [3H]CP 55940 from human recombinant CB1 receptor expressed in CHO cell membranes at 10 uM after 120 mins by scintillation counting analysis
T1 sequence (P21554 whole entry): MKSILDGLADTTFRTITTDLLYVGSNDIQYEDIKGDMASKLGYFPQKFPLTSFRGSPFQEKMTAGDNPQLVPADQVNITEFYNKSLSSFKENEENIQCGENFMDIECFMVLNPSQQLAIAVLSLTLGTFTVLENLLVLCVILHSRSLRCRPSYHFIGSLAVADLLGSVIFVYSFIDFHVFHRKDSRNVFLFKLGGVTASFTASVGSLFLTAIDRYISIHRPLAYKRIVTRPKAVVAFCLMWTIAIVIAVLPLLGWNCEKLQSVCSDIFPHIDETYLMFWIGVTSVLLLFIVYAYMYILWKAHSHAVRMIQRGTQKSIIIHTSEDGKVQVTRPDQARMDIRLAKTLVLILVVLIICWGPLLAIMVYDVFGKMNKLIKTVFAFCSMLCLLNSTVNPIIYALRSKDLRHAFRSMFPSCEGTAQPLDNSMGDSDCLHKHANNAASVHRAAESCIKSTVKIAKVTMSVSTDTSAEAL

[11] = Kinetic aqueous solubility of the compound at pH 7.4
[12] = Apparent permeability from apical to basolateral side in human Caco cells; conditions: Caco-2
Cannabinoid receptor 1 [13] = target: T1, Cannabinoid receptor 1; experiment: Displacement of [3H]CP 55940 from human CB1 receptor after 1 hr by liquid scintillation spectrometry
[14] = Rattus norvegicus, Hippocampal neurone, 5 h, read-out: EC50

Row | Structure (SMILES) | EC50 [1, 14] [µM] | EC50 [2, 14] [µM] | EC50 [3, 14] [µM] | EC50 [4, 14] [µM] | further results
1 | C=C(C)[C@@H]1CCC(C)=C[C@H]1c1c(O)cc(CC(=O)N2CCOCC2)cc1O | > 100 | > 100 | > 100 | > 100 | –
2 | C=C(C)[C@@H]1CCC(C)=C[C@H]1c1c(O)cc(CC2CN(C)C2)cc1O | – | – | – | – | EC50 ([1]; hippocampal neurone): ND(toxic); EC50 ([2]; hippocampal neurone): ND(toxic); EC50 ([3]; hippocampal neurone): ND(toxic); EC50 ([4]; hippocampal neurone): ND(toxic)
3 | C=C(C)[C@@H]1CCC(C)=C[C@H]1c1c(O)cc(CCNC(C)=O)cc1O | > 100 | 17 | 30 | > 100 | –
4 | C=C(C)[C@@H]1CCC(C)=C[C@H]1c1c(O)cc(CCCCC(=O)O)cc1O | 30 | 7 | 10 | 4 | –
5 | C=C(C)[C@@H]1CCC(C)=C[C@H]1c1c(O)cc(CC2CN(C(C)=O)C2)cc1O | 0.04 | 0.05 | 0.08 | 0.04 | CC50 at 5 h [5]: 300 µM; selectivity ratio at 5 h (in vitro): 7500; inhibition [6]: 56%; efflux ratio [7]: 0.53; efflux ratio (MDR1 [8]): 1.02; Papp A→B (MDR1 [9]): 35 ×10⁻⁶ cm/s; inhibition (Cannabinoid receptor 1 [10]): 13%; solubility kinetic [11]: 87 µM (≈ 30.9 µg/mL); Papp A→B [12]: 49 ×10⁻⁶ cm/s
6 | C=C(C)[C@@H]1CCC(C)=C[C@H]1c1c(O)cc(CC2COC2)cc1O | 20 | 10 | 18 | 35 | –
7 | C=C(C)[C@@H]1CCC(C)=C[C@H]1c1c(O)cc(CCN2CCOCC2)cc1O | 20 | 24 | 5 | > 100 | –
8 | C=C(C)[C@@H]1CCC(C)=C[C@H]1c1c(O)cc(CCn2nccn2)cc1O | > 100 | > 100 | > 100 | > 100 | –
9 | C=C(C)[C@@H]1CCC(C)=C[C@H]1c1c(O)cc(CC2CN(C(=O)OCC)C2)cc1O | 0.05 | 0.02 | 0.03 | 0.11 | CC50 at 5 h [5]: > 100 µM; selectivity ratio at 5 h (in vitro): 900; inhibition [6]: 37%; efflux ratio [7]: 0.5; efflux ratio (MDR1 [8]): 0.97; Papp A→B (MDR1 [9]): 11 ×10⁻⁶ cm/s; inhibition (Cannabinoid receptor 1 [10]): 19%; solubility kinetic [11]: 16.6 µM (≈ 6.4 µg/mL); Papp A→B [12]: 22 ×10⁻⁶ cm/s
10 | C=C(C)[C@@H]1CCC(C)=C[C@H]1c1c(O)cc(O)cc1CC1CN(C(C)=O)C1 | > 100 | > 100 | > 100 | > 100 | –
11 | C=C(C)[C@@H]1CCC(C)=C[C@H]1c1c(O)cc(CCCCC)cc1O [CANNABIDIOL] | 4 | 3 | 1 | 2 | CC50 at 5 h [5]: 33 µM; Papp A→B (MDR1 [9]): < 2.23 ×10⁻⁶ cm/s; solubility kinetic [11]: 17 µM (≈ 5.35 µg/mL); Papp A→B [12]: < 1.5 ×10⁻⁶ cm/s
12 | C=C(C)[C@@H]1CCC(C)=C[C@H]1c1c(O)cc(CCn2ccnn2)cc1O | 1 | 2 | 5 | 3 | CC50 at 5 h [5]: > 100 µM; inhibition [6]: 1%; inhibition (Cannabinoid receptor 1 [10]): 6%
13 | CCCCCCC(C)(C)c1cc(O)c(C2CCCCC2)c(O)c1 | – | – | – | – | Ki (Cannabinoid receptor 1 [13]): 11 nM
14 | C=C(C)[C@@H]1CCC(C)=C[C@H]1c1c(O)cc(CCCCCO)cc1O | > 100 | > 100 | 54 | > 100 | –
15 | C=C(C)[C@@H]1CCC(C)=C[C@H]1c1c(O)cc(CCOCC)cc1O | 0.2 | 3 | 0.3 | 36 | –
